Source: PubChem BioAssay
An excerpt weighted towards active compounds, which were near 1.5% of everything screened.
CAL PDZ FP-1 = inhibitors of human CAL PDZ peptide binding. Q9HD26. purified CAL PDZ, TMR-peptide fluorescence polarization, 1 h. inhibition, % at 20 µM. hit rate 0.02% among 330,000;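 active means highest replicate inhibition of at least 40%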
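System: tagged CAL PDZ domain. Schedule: 1 h room-temperature incubation prior to read. Signal: fluorescence polarization (mP). Measure: percent inhibition from loss of millipolarization.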
CAL PDZ FP-2 = blocks peptide binding to the human CAL PDZ domain; Q9HD26; purified CAL PDZ, TMR-peptide fluorescence polarization, 1 h; inhibition, % at 24.9 µM; hit rate 0.92% among 300,000; AID 602252;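 active means mean inhibition of at least 30% with at least half of replicates also reaching 30%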
LANA-H2A inh = blocks KSHV LANA binding to histone H2A/H2B; Q9QR71; cell-free LANA-H2A/H2B peptide, fluorescence polarization; inhibition, % (no concentration beside the values); hit rate 0.6% among 320,000; in the data active means inhibition mostly above about 10%, no sharp cut-off; inactive means mostly below about 6.7%
Target sequence (Q9QR71 whole entry, looked up): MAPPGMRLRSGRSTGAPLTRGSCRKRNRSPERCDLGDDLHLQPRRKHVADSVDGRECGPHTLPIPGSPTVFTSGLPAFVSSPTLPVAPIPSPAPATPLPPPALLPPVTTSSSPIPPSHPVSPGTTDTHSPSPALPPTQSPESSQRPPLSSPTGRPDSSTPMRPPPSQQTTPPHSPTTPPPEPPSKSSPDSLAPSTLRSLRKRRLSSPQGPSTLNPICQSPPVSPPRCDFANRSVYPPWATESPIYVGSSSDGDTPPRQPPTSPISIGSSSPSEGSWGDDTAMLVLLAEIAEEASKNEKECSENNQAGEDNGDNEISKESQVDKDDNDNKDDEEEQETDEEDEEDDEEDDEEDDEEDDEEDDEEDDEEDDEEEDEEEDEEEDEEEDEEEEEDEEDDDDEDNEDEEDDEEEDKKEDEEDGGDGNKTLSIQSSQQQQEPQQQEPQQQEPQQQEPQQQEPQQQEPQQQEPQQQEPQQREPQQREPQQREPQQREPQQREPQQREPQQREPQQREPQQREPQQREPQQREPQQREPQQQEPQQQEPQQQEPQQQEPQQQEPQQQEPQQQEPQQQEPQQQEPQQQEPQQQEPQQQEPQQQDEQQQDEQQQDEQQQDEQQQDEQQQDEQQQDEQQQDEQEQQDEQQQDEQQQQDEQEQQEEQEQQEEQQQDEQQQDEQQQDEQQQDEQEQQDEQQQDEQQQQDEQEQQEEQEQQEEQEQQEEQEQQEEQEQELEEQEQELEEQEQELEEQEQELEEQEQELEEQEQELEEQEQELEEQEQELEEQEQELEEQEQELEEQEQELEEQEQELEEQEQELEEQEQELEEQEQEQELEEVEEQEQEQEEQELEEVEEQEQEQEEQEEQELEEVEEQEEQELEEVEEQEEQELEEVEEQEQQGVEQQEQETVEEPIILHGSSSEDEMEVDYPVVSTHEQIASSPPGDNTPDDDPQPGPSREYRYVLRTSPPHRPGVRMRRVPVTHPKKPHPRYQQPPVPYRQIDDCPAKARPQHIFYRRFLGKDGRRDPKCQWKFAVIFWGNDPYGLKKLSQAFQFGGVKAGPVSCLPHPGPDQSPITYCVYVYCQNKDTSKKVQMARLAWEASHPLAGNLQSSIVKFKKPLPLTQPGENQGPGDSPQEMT
Keap1 Nrf2 FP = Keap1-Nrf2 (human) interaction inhibition. inhibition, % at 9.4 µM. Q14145. Keap1 Kelch-Nrf2 peptide fluorescence polarization, 1536-well. hit rate 0.15% among 340,000; in the data active means inhibition above about 12%;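 further: human Keap1 Kelch domain with fluorescein labeled Nrf2 9mer peptide probe; higher means more block of Keap1 binding to Nrf2 peptide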
C-LANA FP = inhibitors of KSHV LANA C-terminal domain DNA binding; MBP-C-LANA/FAM-LBS DNA binding, fluorescence polarization; inhibition, % at 9 µM; hit rate 0.078% among 340,000;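 active means highest replicate inhibition at or above 60% at 9 µM, even if other replicates fall short; inactive means all replicates below 60% inhibition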
CaV13 FRET inh = Primary screen for inhibitors of IQ motif and Ca2+-dependent inactivation inhibitor domain binding in CACNA1D, Förster resonance energy transfer in living cells, …; hit rate 0.098% among 340,000; inhibition, % at 12.3 µM; HEK cells, CFP/YFP FRET ICDI-IQ, plate reader, 10 min; percent FRET-ratio fall versus neutral wells;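 active means mean replicate inhibition of at least 30% and at least 1% of replicates passing that level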
A number is an active result; – = inactive; · = no result shown; + = active, no number.

SMILES	CAL PDZ FP-1	CAL PDZ FP-2	LANA-H2A inh	Keap1 Nrf2 FP	C-LANA FP	CaV13 FRET inh
Cc1nn2c(-c3ccc(F)cc3)ccnc2c1Cl	–	61	–	–	–	–
O=C(NC(CC1=CCCCC1)c1ccc2ccccc2c1)C(F)(F)F (centres undefined)	·	·	·	·	·	–
O=C(NC(=S)Nc1ccccc1)c1cncc(C#Cc2ccccc2)c1	–	45	–	–	–	–
COc1ccc(NS(=O)(=O)c2cc(NC(=O)c3cnccn3)ccc2OC)cc1Br	–	70.7	–	–	–	–
CC(C)NC(=O)NC(=O)CSc1nnc(-c2c[nH]c3ccccc23)o1	–	–	–	–	–	–
Cc1ccc(-n2cccn2)c(CN2CCCC(C(=O)c3ccc4c(c3)OCO4)C2)c1 (centres undefined)	–	–	–	–	–	–
CCOC(=O)C1CCCN(C(=O)c2cc(C#N)cs2)CC1 (centres undefined)	·	·	·	·	·	–
CCCCN(CC)CCNC(=O)Cn1cnc2sc(C)c(S(=O)(=O)N3CCC(C)CC3)c2c1=O	–	44	–	–	–	–
CCCCN(C(=O)C(C)N1C(=O)c2ccccc2C1=O)c1c(N)n(CC(C)C)c(=O)[nH]c1=O (centres undefined)	–	·	14	–	–	–
CCC(C(=O)NCc1ccco1)N(C(=O)CNS(=O)(=O)c1ccccc1)c1ccccc1C (centres undefined)	–	–	–	–	–	–
CCOC(=O)C1=C(C(=O)OCC)C2N(Cc3ccc(Br)cc3)c3ccccc3[C@@]23C[C@@H](C(=O)OC)N(S(=O)(=O)c2ccc(F)cc2)C3=N1 (some centres undefined)	·	·	·	·	·	–
CCOCC(=O)Nc1cc([N+](=O)[O-])ccc1OC	–	–	22	–	–	–
Cc1ccc2nc(-c3cccc(Cl)c3)c(Cc3cccc(Cl)c3)n2c1	·	·	·	·	·	–
CC1(C(=O)Nc2ccc3c(c2)OCCO3)CN(S(C)(=O)=O)CC(=O)N1C1CCCCCC1 (centres undefined)	·	·	·	·	·	–
CC(C)(C)OC(=O)N1CCC[C@@H]1C(=O)N1CCC[C@H]1C(=O)NCc1ccccc1	·	·	·	·	·	–
CCOC(=O)C1(Cc2cccc(Cl)c2)CCCN(C(=O)c2ccnn2C)C1 (centres undefined)	–	41	–	–	–	–
COCCOCC(O)CN1CCN(c2ccc(C)cc2)CC1 (centres undefined)	–	–	–	–	–	–
Nc1ccc(C(=O)Nc2ccc3c(O)cc(S(=O)(=O)O)cc3c2)cc1	–	·	·	–	116	–
Cc1ccc(-n2c(C)cc(/C=N/NC(=O)Cn3c4ccccc4c(=O)c4ccccc43)c2C)cc1	–	–	–	–	–	+
Cc1cc(C)cc(NC(=O)Nc2ccccc2N2CCCCC2)c1	–	–	11.8	–	–	–
CC1(C2CC2)NC(=O)N(CC(=O)Nc2ccc(C(F)(F)F)cc2)C1=O (centres undefined)	–	·	12	–	–	–
O=C(O)c1cncc(C#Cc2ccccc2)c1	–	–	–	–	–	–
O=C(NCc1ccccc1)c1cc2ccccc2oc1=O	–	67.9	–	–	–	–
CS(=O)(=O)N(CC(=O)NCCSc1ccccn1)c1ccc(F)cc1	–	·	–	–	–	–
COc1ccc(C(=O)N(C)[C@H]2C[C@H]3c4[nH]c5c(-c6ccccc6)cccc5c4CCN3C(=O)[C@H]2[C@H](C)O)cc1	·	·	·	·	·	–
SMILES	CAL PDZ FP-1	CAL PDZ FP-2	LANA-H2A inh	Keap1 Nrf2 FP	C-LANA FP	CaV13 FRET inh
COc1ccc(OC)c(Cc2nnc(CCC(=O)NCc3ccsc3)o2)c1	–	·	–	–	–	–
C=COCCNC(=O)C(=O)NC(C)C	–	–	17	–	–	–
CCc1c(-c2cccc(Cl)c2)ncn1CCc1ccccc1OC	·	·	·	·	·	–
CC(C)C(NC(=O)c1ccccc1Br)c1ccccc1 (centres undefined)	–	–	–	–	–	–
CC(C)NC(=O)C(=O)NCCc1ccc(Cl)cc1	–	·	–	–	–	·
CSc1ccccc1OCc1cc(C(=O)N(C)Cc2nonc2C)no1	–	36	–	–	–	–
